ChEMBL document CHEMBL1148703, “Synthesis and antiviral evaluation of 6-(alkyl-heteroaryl)furo[2,3-d]pyrimidin-2(3H)-one nucleosides and analogues with ethynyl, ethenyl, and ethyl spacers at C6 of the furopyrimidine core” (J Med Chem, 2007)

Key:
[1] = system: Human alphaherpesvirus 3; experiment: Antiviral activity against TK+ VZV YS in HEL cells assessed as reduction of virus plaque formation after 5 days; format: functional, organism-based; conditions: Human alphaherpesvirus 3, YS, 120 h
[2] = system: Human betaherpesvirus 5; experiment: Antiviral activity against HCMV AD169 in HEL cells assessed as reduction of virus plaque formation after 7 days; format: functional, organism-based; conditions: Human betaherpesvirus 5, AD169, HEL, 168 h
How it was run: (§1)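 Confluent HEL fibroblasts were infected with HCMV at 100 pfu per well. After 2 h the residual virus was removed and medium with a range of compound concentrations was added (duplicate). Cells were incubated 7 days at 37 °C, then fixed with ethanol and stained with Giemsa. Virus-induced cytopathicity was scored microscopically, and EC50 was read from graphic plots of % cytopathicity versus concentration.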

[3] = target: T1, Thymidine kinase (Varicella-zoster virus (strain Dumas) (HHV-3) (Human herpesvirus 3), UniProt P09250); experiment: Inhibition of VZV thymidine kinase; set-up: species or system Human alphaherpesvirus 3
T1 sequence (P09250 whole entry): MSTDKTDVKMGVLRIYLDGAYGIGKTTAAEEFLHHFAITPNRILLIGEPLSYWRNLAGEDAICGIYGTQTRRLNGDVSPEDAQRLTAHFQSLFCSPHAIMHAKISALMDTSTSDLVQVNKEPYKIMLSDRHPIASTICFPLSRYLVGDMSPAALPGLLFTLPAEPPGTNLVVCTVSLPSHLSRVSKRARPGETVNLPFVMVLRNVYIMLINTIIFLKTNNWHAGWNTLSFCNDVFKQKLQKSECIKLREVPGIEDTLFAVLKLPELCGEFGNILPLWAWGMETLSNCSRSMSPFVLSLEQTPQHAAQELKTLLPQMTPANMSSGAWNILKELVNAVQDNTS
How it was run: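 VZV TK enzyme assay in 50 mM Tris-HCl pH 8.0 with 2.5 mM MgCl2, 10 mM DTT, 2.5 mM ATP, 10 mM NaF, 1.0 mg/mL BSA and 1 µM [CH3-3H]dThd (0.1 µCi). Run 30 min at 37 °C, spotted on DE-81 discs, washed, radioactivity counted.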

[4] = Cytotoxicity against HEL cells assessed as alteration in cell morphology after 3 days; format: cell-based; conditions: human
[5] = Cytotoxicity against HEL cells after 3 days; format: cell-based; conditions: human
How it was run: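 HEL cells were seeded at 5 × 10^3 cells/well and allowed to grow for 24 h. Medium containing graded compound concentrations was then added, followed by 3 days at 37 °C. Cell number was counted with a Coulter counter.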

[6] = system: Human alphaherpesvirus 3; experiment: Antiviral activity against TK+ VZV OKA in HEL cells assessed as reduction of virus plaque formation after 5 days; format: functional, organism-based; conditions: Human alphaherpesvirus 3, OKA, 120 h
[7] = system: Human alphaherpesvirus 3; experiment: Antiviral activity against thymidine kinase deficient VZV YS/R in HEL cells assessed as reduction of virus plaque formation after 5 days; format: functional, organism-based; conditions: Human alphaherpesvirus 3, YS/R, 120 h
[8] = system: Human betaherpesvirus 5; experiment: Antiviral activity against HCMV Davis in HEL cells assessed as reduction of virus plaque formation after 7 days; format: functional, organism-based; conditions: Human betaherpesvirus 5, Davis, 168 h; how it was run: as §1
[9] = system: Human alphaherpesvirus 3; experiment: Antiviral activity against thymidine kinase deficient VZV 07/1 in HEL cells assessed as reduction of virus plaque formation after 5 days; format: functional, organism-based; conditions: Human alphaherpesvirus 3, 07/1, HEL, 120 h

Row | SMILES | EC50 [1] [µM] | EC50 [2] [µM] | IC50 [3] [µM] | MCC at 72 h [4] [µM] | CC50 at 72 h [5] [µM] | EC50 [6] [µM] | EC50 [7] [µM] | EC50 [8] [µM] | EC50 [9] [µM]
1 | CCCCCCCCCCc1cc2cn([C@H]3C[C@H](O)[C@@H](CO)O3)c(=O)nc2o1 | 0.066 | > 130 | ≥ 500 | ≥ 130 | > 510 | 0.094 | > 51 | 64 | > 51
2 | CCCCCCCCC#Cc1cc2cn([C@H]3C[C@H](O)[C@@H](CO)O3)c(=O)nc2o1 |  |  | 217 |  |  |  |  |  | 
3 | CCCCCCCC/C=C/c1cc2cn([C@H]3C[C@H](O)[C@@H](CO)O3)c(=O)nc2o1 | 0.72 | 22 | 65 | ≥ 120 | 230 | 1.2 | 26 | 8.4 | > 48
4 | O=c1nc2oc(C#Cc3ccccc3)cc2cn1[C@H]1C[C@H](O)[C@@H](CO)O1 | 99 | > 140 | 493 | > 570 | > 570 | ≥ 140 | > 140 | > 140 | > 140
5 | Cc1ccc(C#Cc2cc3cn([C@H]4C[C@H](O)[C@@H](CO)O4)c(=O)nc3o2)cc1 | 41 | 510 |  | ≥ 510 | 510 | 66 |  | > 130 | 36
6 | O=c1nc2oc(CCc3ccccc3)cc2cn1[C@H]1C[C@H](O)[C@@H](CO)O1 |  | > 560 |  | > 560 | > 560 | 380 |  | > 560 | > 560
7 | Cc1ccc(CCc2cc3cn([C@H]4C[C@H](O)[C@@H](CO)O4)c(=O)nc3o2)cc1 |  | > 540 |  | 540 | > 540 | > 140 |  | > 540 | > 140
8 | CCCc1ccc(CCc2cc3cn([C@H]4C[C@H](O)[C@@H](CO)O4)c(=O)nc3o2)cc1 | ≥ 50 | > 130 | > 500 | ≥ 130 | > 130 | > 130 | > 130 | > 130 | > 50
9 | CCCCCc1ccc(CCc2cc3cn([C@H]4C[C@H](O)[C@@H](CO)O4)c(=O)nc3o2)cc1 |  | > 120 |  | ≥ 470 | > 470 | 18 |  | > 120 | > 120
10 | CCCCc1ccc(-c2cc3cn([C@H]4C[C@H](O)[C@@H](CO)O4)c(=O)nc3o2)nc1 | 0.36 | > 100 | 34 | > 100 | > 50 | 0.23 | > 100 | > 100 | > 100
11 | CCCCCc1ccc(-c2cc3cn([C@H]4C[C@H](O)[C@@H](CO)O4)c(=O)nc3o2)nc1 |  | > 100 | 4.2 | > 100 | > 50 | 0.07 | > 100 | > 100 | > 100
12 | CCCCCCc1ccc(-c2cc3cn([C@H]4C[C@H](O)[C@@H](CO)O4)c(=O)nc3o2)nc1 | 0.045 | > 100 | 3.7 | > 100 | > 50 | 0.06 | 70 | > 100 | > 100
13 | CCCCCc1ccc(-c2cc3cn([C@H]4C[C@H](O)[C@@H](CO)O4)c(=O)nc3o2)cn1 | 0.09 | > 20 | 18 | 100 | > 50 | 0.13 | > 20 | > 20 | > 20
14 | CCCCCCc1ccc(-c2cc3cn([C@H]4C[C@H](O)[C@@H](CO)O4)c(=O)nc3o2)cn1 | 0.09 | > 20 | 30 | 100 | > 50 | 0.14 | > 20 | > 20 | > 20
15 | CCCCCc1cnc(-c2cc3cn([C@H]4C[C@H](O)[C@@H](CO)O4)c(=O)nc3o2)nc1 | 2 | > 100 | 24 | > 100 | > 50 | 1.9 | > 100 | > 100 | > 100
16 | CCCc1ccc(C#Cc2cc3cn([C@H]4C[C@H](O)[C@@H](CO)O4)c(=O)nc3o2)cc1 | 27 | 15 |  | 87 | > 120 | 41 | > 50 | 8.7 | > 50
17 | CCCCCCc1cnc(-c2cc3cn([C@H]4C[C@H](O)[C@@H](CO)O4)c(=O)nc3o2)nc1 | 0.71 | > 100 | 15 | > 100 | > 50 | 0.63 | > 100 | > 100 | > 100
18 | CCCC#Cc1ccc(-c2cc3cn([C@H]4C[C@H](O)[C@@H](CO)O4)c(=O)nc3o2)cn1 | 0.06 | > 20 | 2.9 | ≥ 100 | > 50 | 0.09 | > 20 | > 20 | > 20
19 | CCCCCc1ccc(C#Cc2cc3cn([C@H]4C[C@H](O)[C@@H](CO)O4)c(=O)nc3o2)cc1 | 19 | 13 |  | 470 | 110 | 17 |  | 11 | 71
20 | Nc1nc2c(ncn2COCCO)c(=O)[nH]1 [ACYCLOVIR] |  |  |  | > 220 | > 890 |  |  |  | 
21 | O=c1[nH]c(=O)n([C@H]2C[C@H](O)[C@@H](CO)O2)cc1/C=C/Br [BRIVUDINE] | 0.01 |  |  | > 150 | > 150 | 0.01 | ≥ 130 |  | ≥ 99
22 | CCCCCc1ccc(-c2cc3cn([C@H]4C[C@H](O)[C@@H](CO)O4)c(=O)nc3o2)cc1 [CF1743] |  |  |  | > 1.3 |  |  |  |  | 
23 | Nc1nc2c(ncn2COC(CO)CO)c(=O)[nH]1 [GANCICLOVIR] | 2.3 |  |  | > 200 | > 200 |  |  | 8.7 | 
